Activity calls are given as the source filed them. No cut-off for these calls is given here.
How the values were obtained:
Staphylococcus aureus = test: Antibacterial activity against Staphylococcus aureus ATCC 25923 at 100 ug/mL after 24 hrs by disk diffusion method; format: functional; conditions: ATCC 25923, 24 h, read-out: DIZ
In short: (§1)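 Paper-disc diffusion on Mueller Hinton agar, pH 7.4 ± 0.2 at 25 °C. Whatman No. 2 discs (5 mm) were heat-sterilized at 160 °C for 30 min, loaded with DMSO test solution at 100 µg/10 µL and dried, then laid on the agar. Plates were held 1 h in the refrigerator for diffusion, then incubated 24 h at 37 °C. Inhibition zone diameter was read in mm. DMSO served as solvent control; ciprofloxacin disc as reference.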

Candida albicans = test: Antifungal activity against Candida albicans ATCC 10231 at 100 ug/mL after 24 hrs by disk diffusion method; format: functional; conditions: ATCC 10231, 24 h, read-out: DIZ
In short: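 Disc diffusion as for the antibacterial test, on agar medium of glucose, peptone and Sabouraud dextrose agar in distilled water, pH 5.5 ± 0.2 at 25 °C. Sterilized 5 mm paper discs were loaded with DMSO test solution at 100 µg/10 µL and dried. Plates were held 1 h refrigerated, then incubated 24 h at 37 °C. Zone of inhibition was measured in mm.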

Escherichia coli = test: Antibacterial activity against Escherichia coli ATCC 25922 at 100 ug/mL after 24 hrs by disk diffusion method; format: functional, organism-based; in short: as §1

SMILES	zone of inhibition at 100 µg/mL (Staphylococcus aureus) [mm]	zone of inhibition at 100 µg/mL (Candida albicans) [mm]	Activity (Escherichia coli)
O=C(O)c1cn(C2CC2)c2cc(N3CCNCC3)c(F)cc2c1=O [CIPROFLOXACIN]	22	–	–
COc1ccc(Cn2cc(Cn3cc(C(c4ccc(OC)cc4)c4cn(Cc5cn(Cc6ccc(OC)cc6)nn5)c5ccccc45)c4ccccc43)nn2)cc1	18	16	inactive
Clc1ccc(Cn2cc(Cn3cc(C(c4ccccc4)c4cn(Cc5cn(Cc6ccc(Cl)cc6)nn5)c5ccc(Br)cc45)c4cc(Br)ccc43)nn2)cc1	16	21	inactive
COc1ccc(C(c2cn(Cc3cn(Cc4ccccc4)nn3)c3ccc(Br)cc23)c2cn(Cc3cn(Cc4ccccc4)nn3)c3ccc(Br)cc23)cc1	20	16	inactive
Clc1ccc(Cn2cc(Cn3cc(C(c4ccccc4)c4cn(Cc5cn(Cc6ccc(Cl)cc6)nn5)c5ccccc45)c4ccccc43)nn2)cc1	17	20	inactive
c1ccc(Cn2cc(Cn3cc(C(c4ccccc4)c4cn(Cc5cn(Cc6ccccc6)nn5)c5ccccc45)c4ccccc43)nn2)cc1	20	16	inactive
COc1ccc(C(c2c(C)n(Cc3cn(Cc4ccc(Cl)cc4)nn3)c3ccccc23)c2c(C)n(Cc3cn(Cc4ccc(Cl)cc4)nn3)c3ccccc23)cc1	16	20	inactive
CC(=O)N1CCN(c2ccc(OCC3COC(Cn4ccnc4)(c4ccc(Cl)cc4Cl)O3)cc2)CC1 (configuration not stated) [KETOCONAZOLE]	–	24	–
Cc1c(C(c2ccccc2)c2c(C)n(Cc3cn(Cc4ccccc4)nn3)c3ccccc23)c2ccccc2n1Cc1cn(Cc2ccccc2)nn1	20	16	inactive
Brc1ccc2c(c1)c(C(c1ccccc1)c1cn(Cc3cn(Cc4ccccc4)nn3)c3ccc(Br)cc13)cn2Cc1cn(Cc2ccccc2)nn1	16	21	inactive
Cc1c(C(c2ccc(Cl)cc2)c2c(C)n(Cc3cn(Cc4ccccc4)nn3)c3ccccc23)c2ccccc2n1Cc1cn(Cc2ccccc2)nn1	20	18	inactive
Cc1c(C(c2ccc(Cl)cc2)c2c(C)n(Cc3cn(Cc4ccc(Cl)cc4)nn3)c3ccccc23)c2ccccc2n1Cc1cn(Cc2ccc(Cl)cc2)nn1	19	18	inactive
Cc1c(C(c2ccccc2)c2c(C)n(Cc3cn(Cc4ccc(Cl)cc4)nn3)c3ccccc23)c2ccccc2n1Cc1cn(Cc2ccc(Cl)cc2)nn1	17	19	inactive
COc1ccc(C(c2cn(Cc3cn(Cc4ccc(Cl)cc4)nn3)c3ccccc23)c2cn(Cc3cn(Cc4ccc(Cl)cc4)nn3)c3ccccc23)cc1	16	21	inactive
Clc1ccc(Cn2cc(Cn3cc(C(c4ccc(Cl)cc4)c4cn(Cc5cn(Cc6ccc(Cl)cc6)nn5)c5ccccc45)c4ccccc43)nn2)cc1	20	16	inactive
COc1ccc(C(c2cn(Cc3cn(Cc4ccccc4)nn3)c3ccccc23)c2cn(Cc3cn(Cc4ccccc4)nn3)c3ccccc23)cc1	19	17	inactive
COc1ccc(Cn2cc(Cn3cc(C(c4ccccc4)c4cn(Cc5cn(Cc6ccc(OC)cc6)nn5)c5ccccc45)c4ccccc43)nn2)cc1	18	16	inactive
